Paper PMC6044994 (ACS Omega, 2018)
≈ marks a conversion by molar mass, not a printed value. Where two headings read alike, the source gives them in different places.

Tests used:
[1] = tested on: S. pneumoniae cells; experiment: TEM analysis of cell morphology; assay type: cell-based, Streptococcus pneumoniae; conditions: MIC concn, 1 h
Method in brief: (§1)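 Cells standardized to A600 ≈ 0.1 and exposed 1 h to test compound: E. coli at 62.5 or 125 μg/mL, S. pneumoniae at 125 μg/mL. Washed in PBS, fixed overnight in 2.5% glutaraldehyde (phosphate/MgCl2 buffer, pH 6.5). Postfixed 2 h in 2% OsO4, stained en bloc with 1% uranyl acetate, ethanol-dehydrated, Epon-embedded (60 °C, 48 h). Ultrathin sections imaged by TEM.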

[2] = tested on: E. coli; experiment: Growth kinetic studies; assay type: cell-based, Escherichia coli; conditions: for time at which growth was observed (lag phase): sub-MIC concentration
Method in brief: (§2)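 Fresh cultures grown 12 h at 37 °C, then about 2 × 10^6 cells/mL inoculated into 50 mL nutrient broth. […] Shaken at 37 °C, 160 rpm. Samples taken every 2 h from 0 to 22 h, with OD600 plotted against time.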

[3] = tested on: S. pneumoniae biofilm; experiment: Anti-biofilm activity by crystal violet assay; assay type: cell-based; conditions: Streptococcus pneumoniae, read-out: inhibition of biofilm formation (crystal violet)
[4] = tested on: G. mellonella larvae; experiment: In vivo toxicity, hemocyte density of larvae; set-up: species or system Galleria mellonella; conditions: 2.5 mg/mL, 24 h
Method in brief: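 Three larvae injected with 20 μL of test compound at 1.25 or 2.5 mg/mL and kept 24 h at 30 °C in the dark. Hemolymph collected from the anterior end and diluted 1 in 10 in cold PBS with 0.37% 2-mercaptoethanol. Hemocytes counted on a hemocytometer and density back-calculated.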

[5] = tested on: S. pneumoniae; experiment: Growth kinetic studies; assay type: cell-based, Streptococcus pneumoniae; conditions: for time at which growth was observed: S. pneumoniae
Method in brief: as §2

[6] = tested on: E. coli cells; experiment: TEM analysis of cell morphology; assay type: cell-based, Escherichia coli; conditions: MIC concn, 1 h
Method in brief: as §1

[7] = tested on: S. pneumoniae biofilm; experiment: Anti-biofilm activity by XTT reduction assay; assay type: cell-based; conditions: Streptococcus pneumoniae, read-out: inhibition of biofilm formation (XTT)
Method in brief: (§3)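 Biofilm grown in tryptic soy broth from 5 × 10^5 CFU/mL inocula with 2-fold serial dilutions of test compound (7.812–1000 μg/mL), 37 °C for 24 h, static. Nonadherent cells removed by PBS wash.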

[8] = tested on: S. pneumoniae; experiment: CFU count of bacterial cells post treatment; assay type: cell-based, Streptococcus pneumoniae; conditions: treated bacterial cells
[9] = tested on: E. coli biofilm; experiment: Anti-biofilm activity by crystal violet assay; assay type: cell-based; conditions: Escherichia coli, read-out: inhibition of biofilm formation (crystal violet)
[10] = Cytotoxicity by MTT assay; assay type: cell-based, human; conditions: human, HEK293 cells
[11] = tested on: HEK293 cells; experiment: Cytotoxicity by MTT assay; assay type: cell-based, human; conditions: HEK293, up to 100 μg/mL concentration
[12] = tested on: E. coli biofilm; experiment: Anti-biofilm activity by XTT reduction assay; assay type: cell-based; conditions: Escherichia coli, read-out: inhibition of biofilm formation (XTT)
Method in brief: as §3

[13] = tested on: E. coli; experiment: CFU count of bacterial cells post treatment; assay type: cell-based, Escherichia coli; conditions: treated bacterial cells
[14] = tested on: S. pneumoniae (MTCC 655); experiment: In vitro antibacterial activity, broth dilution; assay type: cell-based; conditions: Streptococcus pneumoniae, MTCC655
[15] = tested on: multidrug-resistant E. coli strains MRA11, MRC17, MRAE33; experiment: Synergistic study with CIP, checkerboard method; assay type: cell-based, Escherichia coli; conditions: for MIC: Escherichia coli
[16] = tested on: G. mellonella larvae; experiment: In vivo toxicity, larval viability; set-up: species or system Galleria mellonella; conditions: up to 2.5 mg/mL
[17] = tested on: E. coli (ATCC 25922); experiment: In vitro antibacterial activity, broth dilution; assay type: cell-based; conditions: Escherichia coli, ATCC25922
[18] = tested on: human red blood cells (hRBCs); experiment: Hemolytic assay; assay type: cell-based
Method in brief: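 Erythrocytes from healthy donors (EDTA) pelleted at 2000 rpm for 10 min at 20 °C and washed three times in PBS. Made to a 10% suspension, diluted 1:10, then mixed 1:1 with test compound in PBS (gradient 1000–7.8 μg/mL). Incubated 1 h at 37 °C and centrifuged; supernatant A450 used to calculate % hemolysis.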

[19] = tested on: multidrug-resistant E. coli strains; assay type: cell-based, Escherichia coli; conditions: for inhibition at 1024 µg/mL: Escherichia coli
[20] = E. coli MRA11, in combination with CIP
[21] = E. coli MRA11, test compound in combination with CIP
[22] = E. coli MRAE33, in combination with CIP
[23] = E. coli MRAE33, test compound in combination with CIP
[24] = E. coli MRC17, in combination with CIP
[25] = E. coli MRC17, test compound in combination with CIP
[26] = read-out: MIC alone, E. coli MRA11
[27] = read-out: MIC alone, E. coli MRAE33
[28] = read-out: MIC alone, E. coli MRC17
[29] = read-out: % inhibition of growth, E. coli MRA11, at 1024 μg/mL (MIC)
[30] = read-out: % inhibition of growth, E. coli MRAE33, at 1024 μg/mL (MIC)
[31] = read-out: % inhibition of growth, E. coli MRC17, at 1024 μg/mL (MIC)

SMILES | effect on cell morphology (TEM) [1] | time at which growth was observed (lag phase) ([2]; E. coli) | inhibition at 250 µg/mL [3] [%] | hemocyte density of the larvae [4] | effect on cell morphology (TEM) [6] | inhibition at 250 µg/mL [7] [%] | CFUs S. pneumoniae [8] | viability at 48 h, 50 μg/mL [10] [%] | viability at 48 h, 200 μg/mL [10] [%] | cytotoxicity [11] | CFUs E. coli [13] | MIC [14] [µg/mL] | FICI [15, 20] | mode of interaction [15, 20] | MIC in combination [15, 21] [µg/mL] | FICI [15, 22] | MIC [15, 26] [µg/mL] | MIC [15, 27] [µg/mL] | MIC [15, 28] [µg/mL] | cell lysis ([18]; 200 μg/mL) [%] | further results
O=C(O)c1ccc(-n2cc(COC3=CC(=O)c4ccccc4C3=O)nn2)cc1 [Compound 5u, 4-(4-((1,4-Dioxo-1,4-dihydronaphthalen-2-yloxy)methyl)-1H-1,2,3-triazol-1-yl)benzoic Acid] | significantly damaged the cell wall | 6 h | 98.3 | not significantly affected | significantly damaged the cell wall | 100 | 6.0 × 10^3 | > 75 | > 50 | did not show significant cytotoxicity | 2.7 × 10^4 | 125 (≈ 333 µM) | 0.62 | partially synergistic (Partially synergistic was denoted by 0.5 > FICI < 1) | 512 | 1.02 | 1020 | 1020 | 1020 | 9 | time at which growth was observed ([2]; E. coli, MIC concentration): 9 h; time at which growth was observed ([5]; MIC concentration): 9 h; time at which growth was observed ([5]; sub-MIC concentration): 8 h; inhibition at 250 µg/mL [9]: 77.3%; inhibition at 250 µg/mL [12]: 92.3%; mode of interaction [15, 22]: indifferent (indifferent was defined by 1 < FICI ≤ 4); MIC in combination [15, 23]: 16 µg/mL; FICI [15, 24]: 1.50; mode of interaction [15, 24]: indifferent (indifferent was defined by 1 < FICI ≤ 4); MIC in combination [15, 25]: 1024 µg/mL; viability of the larvae [16]: not affected; MIC [17]: 125 µg/mL (≈ 333 µM); cell lysis ([18]; 600 μg/mL): 12%; inhibition at 1024 µg/mL [19, 29]: > 90%; inhibition at 1024 µg/mL [19, 30]: ~100%; inhibition at 1024 µg/mL [19, 31]: ~100%
O=C(O)c1cn(C2CC2)c2cc(N3CCNCC3)c(F)cc2c1=O [CIP, Ciprofloxacin, reference compound] | – | – | – | – | – | – | 5.0 × 10^3 | – | – | – | 2.0 × 10^4 | – | – | – | – | – | 128 | 2 | 128 | 0.8 | MIC in combination ([15]; E. coli MRA11, CIP in combination with 5e): 2 µg/mL; MIC in combination ([15]; E. coli MRA11, CIP in combination with 5u): 16 µg/mL; MIC in combination ([15]; E. coli MRAE33, CIP in combination with 5e): 2 µg/mL; MIC in combination ([15]; E. coli MRAE33, CIP in combination with 5u): 2 µg/mL; MIC in combination ([15]; E. coli MRC17, CIP in combination with 5e): 2 µg/mL; MIC in combination ([15]; E. coli MRC17, CIP in combination with 5u): 64 µg/mL; % inhibition of growth ([19]; multidrug-resistant E. coli strains, at a concentration lower than those of the compounds): ~100%
Cc1ccc(C(C)C)cc1OCc1cn(-c2ccc(C(=O)O)cc2)nn1 [Compound 5e, 4-(4-((5-Isopropyl-2-methylphenoxy)methyl)-1H-1,2,3-triazol-1-yl)benzoic Acid] | significantly damaged the cell wall | approximately 6 h | 93.4 | not significantly affected | significantly damaged the cell wall | 92.3 | 7.8 × 10^3 | > 75 | > 50 | did not show significant cytotoxicity | 2.5 × 10^4 | 125 (≈ 356 µM) | 0.03 | synergistic (Synergy and antagonism were defined by FICI ≤ 0.5 and >4, respectively) | 16 | 1.02 | 1020 | 1020 | 1020 | 9 | growth of E. coli ([2]; MIC and 2MIC concentrations, up to 22 h of incubation): no significant growth; growth of S. pneumoniae ([5]; sub-MIC concentration (62.5 μg/mL)): effectively inhibited the growth; inhibition at 125 µg/mL [9]: 94.3%; inhibition at 125 µg/mL [12]: 95.2%; mode of interaction [15, 22]: indifferent (indifferent was defined by 1 < FICI ≤ 4); MIC in combination [15, 23]: 16 µg/mL; FICI [15, 24]: 0.03; mode of interaction [15, 24]: synergistic (Synergy and antagonism were defined by FICI ≤ 0.5 and >4, respectively); MIC in combination [15, 25]: 16 µg/mL; viability of the larvae [16]: not affected; MIC [17]: 62.5 µg/mL (≈ 178 µM); cell lysis ([18]; 600 μg/mL): 22%; inhibition at 1024 µg/mL [19, 29]: > 95%; inhibition at 1024 µg/mL [19, 30]: 86%; inhibition at 1024 µg/mL [19, 31]: 79%
